Key:
[1] = target: T1, Trehalose-phosphatase (Brugia malayi) (UniProt A8NS89); assay: Inhibition of Brugia malayi T6PP using T6P as substrate assessed as fraction of enzyme unbound with compound by measuring ratio of initial velocities of T6P substrate hydrolysis in presence and absence of compound at 1 mM […] by BioMol green dye based HTS assay
T1 sequence (whole entry): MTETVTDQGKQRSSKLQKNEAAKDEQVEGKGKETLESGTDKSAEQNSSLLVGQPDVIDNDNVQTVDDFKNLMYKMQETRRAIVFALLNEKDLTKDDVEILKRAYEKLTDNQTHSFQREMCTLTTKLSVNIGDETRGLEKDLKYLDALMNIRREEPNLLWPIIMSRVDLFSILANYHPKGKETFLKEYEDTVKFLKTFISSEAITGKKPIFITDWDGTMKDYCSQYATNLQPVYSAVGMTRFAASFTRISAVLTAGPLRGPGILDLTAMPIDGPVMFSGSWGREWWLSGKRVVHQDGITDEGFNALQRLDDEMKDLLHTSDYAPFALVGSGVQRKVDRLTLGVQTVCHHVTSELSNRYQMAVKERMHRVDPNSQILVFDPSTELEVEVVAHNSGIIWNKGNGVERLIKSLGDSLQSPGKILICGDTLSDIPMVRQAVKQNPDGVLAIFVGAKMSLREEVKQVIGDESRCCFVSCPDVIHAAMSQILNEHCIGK

Shigella boydii [2] = assay: Inhibition of Shigella boydii T6PP using T6P as substrate assessed as fraction of enzyme unbound with compound by measuring ratio of initial velocities of T6P substrate hydrolysis in presence and absence of compound at 1 mM after 5 mins by BioMol green dye based HTS assay
Method in brief: (§1)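 Freshly purified St-T6PP or Sb-T6PP (5–25 nM) in 50 mM Hepes pH 7.5, 25 mM NaCl, 2 mM MgCl₂, 5% glycerol at 25 °C. T6P at half saturation (Km) for each enzyme. Hydrolysis rate was compared with and without 1 mM inhibitor; phosphate read at 625 nm after 30 min incubation. The ratio VI/V gives the fraction of enzyme not inhibitor-bound.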

Ascaris suum [3] = assay: Inhibition of Ascaris suum T6PP using T6P as substrate assessed as fraction of enzyme unbound with compound by measuring ratio of initial velocities of T6P substrate hydrolysis in presence and absence of compound at 1 mM after 5 mins by BioMol green dye based HTS assay
Method in brief: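 T6P is at half saturation ([T6P] = Km), with and without 1 mM inhibitor, at 25 °C. Released phosphate is detected with dye (30 min incubation) by A625. The reported value is V_I/V, the initial-velocity ratio.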

[4] = tested on: Salmonella enterica subsp. enterica serovar Typhimurium; assay: Inhibition of Salmonella typhimurium T6PP using T6P as substrate assessed as fraction of enzyme unbound with compound by measuring ratio of initial velocities of T6P substrate hydrolysis in presence and absence of compound at 1 mM after 5 mins by BioMol green dye based HTS assay; method in brief: as §1
[5] = Inhibition of Salmonella typhimurium T6PP using T6P as substrate by Lineweaver-Burk plot analysis; design: species or system Salmonella enterica subsp. enterica serovar Typhimurium
Method in brief: (§2)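 Continuous phosphate-release assay (EnzChek, MESG/purine nucleoside phosphorylase) at 25 °C. Initial velocities of T6P hydrolysis by T6PP were taken at varied T6P with inhibitor at 0, Ki and 2×Ki. Km and Vmax come from double-reciprocal plots.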

Shigella boydii [6] = assay: Inhibition of Shigella boydii T6PP assessed as Km for substrate using T6P as substrate by Lineweaver-Burk plot analysis; method in brief: as §2
Shigella boydii [7] = assay: Inhibition of Shigella boydii T6PP assessed as Vmax for substrate using T6P as substrate by Lineweaver-Burk plot analysis; method in brief: as §2
[8] = Inhibition of Shigella boydii T6PP using T6P as substrate by Lineweaver-Burk plot analysis; method in brief: as §2
[9] = Inhibition of Ascaris suum T6PP using T6P as substrate by Lineweaver-Burk plot analysis
Trehalose-phosphatase = target: T2, Trehalose-phosphatase (Brugia malayi, UniProt A8NS89); assay: Competitive inhibition of Brugia malayi T6PP using T6P as substrate by Lineweaver-Burk plot analysis; method in brief: as §2
T2 sequence (A8NS89 whole entry): T1 sequence (whole entry)

Ascaris suum [10] = assay: Inhibition of Ascaris suum T6PP assessed as Km for substrate using T6P as substrate by Lineweaver-Burk plot analysis; method in brief: as §2
[11] = tested on: Salmonella enterica subsp. enterica serovar Typhimurium; assay: Inhibition of Salmonella typhimurium T6PP assessed as Km for substrate using T6P as substrate by Lineweaver-Burk plot analysis; method in brief: as §2
[12] = tested on: Salmonella enterica subsp. enterica serovar Typhimurium; assay: Inhibition of Salmonella typhimurium T6PP assessed as Vmax for substrate using T6P as substrate by Lineweaver-Burk plot analysis; method in brief: as §2
Ascaris suum [13] = assay: Inhibition of Ascaris suum T6PP assessed as Vmax for substrate using T6P as substrate by Lineweaver-Burk plot analysis; method in brief: as §2

Row | SMILES | Ratio [1] | Ratio (Shigella boydii [2]) | Ratio (Ascaris suum [3]) | Ratio [4] | Ki [5] | Km (Shigella boydii [6]) | Vmax (Shigella boydii [7]) | Ki [8] | Ki [9] | Ki (Trehalose-phosphatase) | Km (Ascaris suum [10]) | Km [11] | Vmax [12] | Vmax (Ascaris suum [13])
1 | OC[C@H]1O[C@@H](n2cc(-c3ccccc3)nn2)[C@H](O)[C@@H](O)[C@@H]1O | 0.85 | 1 | 0.96 | 0.9 |  |  |  |  |  |  |  |  |  | 
2 | OC[C@H]1O[C@@H](Nc2ccccc2)[C@H](O)[C@@H](O)[C@@H]1O | 1 | 0.92 | 0.97 | 0.77 |  |  |  |  |  |  |  |  |  | 
3 | CCCCCCc1ccc(O[C@@H]2O[C@H](COS(=O)(=O)O)[C@@H](O)[C@H](O)[C@H]2O)cc1 |  |  |  |  | > 400 µM | 231 µM | 0.534 µM/s | 140 µM | 200 µM | 200 µM |  |  |  | 
4 | CCCCCCc1ccc(O[C@H]2O[C@H](COS(=O)(=O)O)[C@@H](O)[C@H](O)[C@H]2O)cc1 |  |  |  |  | 280 µM | 239 µM | 0.541 µM/s | 78 µM | 350 µM | 80 to 82 µM | 353 µM | 394 µM | 0.495 µM/s | 0.631 µM/s
5 | O=[N+]([O-])c1ccc(O[C@@H]2O[C@H](COS(=O)(=O)O)[C@@H](O)[C@H](O)[C@H]2O)cc1 | 0.64 | 0.77 | 0.83 | 0.68 |  |  |  |  |  |  |  |  |  | 
6 | CCCCCCCCc1ccc(O[C@@H]2O[C@H](COS(=O)(=O)O)[C@@H](O)[C@H](O)[C@H]2O)cc1 | 0.07 | 0.04 | 0.02 | 0.01 | 120 µM | 222 µM | 0.495 µM/s | 13 µM | 180 µM | 60 to 61 µM | 336 µM | 428 µM | 0.183 µM/s | 0.343 µM/s
7 | COc1cc(C=O)cc(OC)c1O[C@@H]1O[C@H](COS(=O)(=O)O)[C@@H](O)[C@H](O)[C@H]1O | 0.55 | 1 | 0.94 | 0.96 |  |  |  |  |  |  |  |  |  | 
8 | CC(=O)Nc1ccc(O[C@@H]2O[C@H](COS(=O)(=O)O)[C@@H](O)[C@H](O)[C@H]2O)cc1 | 0.87 | 0.88 | 0.9 | 0.85 |  |  |  |  |  |  |  |  |  | 
9 | OC[C@H]1O[C@H](Oc2ccccc2)[C@H](O)[C@@H](O)[C@@H]1O | 0.96 | 0.86 | 0.97 | 1 |  |  |  |  |  |  |  |  |  | 
10 | O=Cc1ccc(O[C@@H]2O[C@H](COS(=O)(=O)O)[C@@H](O)[C@H](O)[C@H]2O)cc1 | 1 | 1.06 | 0.81 | 0.87 |  |  |  |  |  |  |  |  |  | 
11 | CCCCCCCCO[C@@H]1O[C@H](COS(=O)(=O)O)[C@@H](O)[C@H](O)[C@H]1O | 0.72 | 0.79 | 0.9 | 0.54 |  |  |  |  |  |  |  |  |  | 
12 | O=S(=O)(O)OC[C@H]1O[C@H](O[C@H]2O[C@H](CO)[C@@H](O)[C@H](O)[C@H]2O)[C@H](O)[C@@H](O)[C@@H]1O | 0.13 | 0.22 | 0.21 | 0.01 | 180 µM |  |  | 330 µM | 50 µM | 80 µM |  |  |  | 
13 | O=S(=O)(O)OC[C@H]1O[C@@H](Oc2ccc(-c3ccccc3)cc2)[C@H](O)[C@@H](O)[C@@H]1O | 0.58 | 0.84 | 0.9 | 0.85 |  |  |  |  | 1800 µM |  | 290 µM |  |  | 0.436 µM/s
14 | O=S(=O)(O)OC[C@H]1O[C@@H](Oc2ccccc2CO)[C@H](O)[C@@H](O)[C@@H]1O | 0.89 | 0.85 | 0.9 | 0.73 |  |  |  |  |  |  |  |  |  | 
15 | O=S(=O)(O)OC[C@H]1O[C@H](OCc2ccccc2)[C@H](O)[C@@H](O)[C@@H]1O | 0.07 | 0.74 | 0.86 | 0.47 |  |  |  |  |  | 160 µM |  |  |  | 
16 | O=Cc1cccc(O[C@@H]2O[C@H](COS(=O)(=O)O)[C@@H](O)[C@H](O)[C@H]2O)c1 | 1.05 | 0.81 | 0.78 | 0.95 |  |  |  |  |  |  |  |  |  | 
17 | O=S(=O)(O)OC[C@H]1O[C@@H](Oc2ccc(F)c(F)c2)[C@H](O)[C@@H](O)[C@@H]1O | 0.74 | 0.92 | 0.88 | 0.89 |  |  |  |  |  |  |  |  |  | 

— ChEMBL document CHEMBL4004850, “Rational design of reversible inhibitors for trehalose 6-phosphate phosphatases” (Eur J Med Chem, 2017)
